Laboratory results reported in ChEMBL document CHEMBL3758168, “Hybrid triazoles: Design and synthesis as potential dual inhibitor of growth and efflux inhibition in tuberculosis” (Eur J Med Chem, 2016).
≈ marks a conversion by molar mass, not a printed value.

Assays:
[1] = system: Mycolicibacterium smegmatis; assay: Anti-tubercular activity against Mycobacterium smegmatis MC2 155 ATCC 700084 after 3 days by microdilution method; assay type: functional; details: MC2 155 ATCC 700084, 72 h
Outline: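 M. smegmatis mc2155 grown in MB7H9 + 10% OADC at 37 °C with shaking to OD600 0.8. Inoculum set to 0.5 McFarland, diluted 1:100, and mixed 1:1 with two-fold serial dilutions in MB7H9. Plates incubated 3 days at 37 °C with growth and sterility controls. MIC taken as the lowest concentration with no visible growth.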

[2] = Cytotoxicity against human MDM assessed as cell viability after 3 days by Alamar blue dye-based fluorocytometric analysis relative to control; details: 72 h
[3] = system: Mycobacterium tuberculosis; assay: Antibacterial activity against Mycobacterium tuberculosis H37Rv ATCC 27294T assessed as isoniazid MIC at 0.25 ug/ml after 7 days by microdilution checkerboard assay; assay type: functional; details: 168 h
Outline: (§1)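 Two-dimensional checkerboard in H37Rv at 10^5 CFU/ml in MB7H9/OADC. Partner drug (amikacin, EtBr, isoniazid, ofloxacin or rifampin) two-fold serially diluted across columns 3-11. Test compound two-fold serially diluted down rows 2-6. Plates incubated 7 days at 37 °C, then MTT added overnight. […] Run in triplicate.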

[4] = system: Mycobacterium tuberculosis; assay: Antibacterial activity against Mycobacterium tuberculosis H37Rv ATCC 27294T assessed as isoniazid MIC at 0.12 ug/ml after 7 days by microdilution checkerboard assay; assay type: functional; details: 168 h; outline: as §1
[5] = system: Mycobacterium tuberculosis; assay: Antibacterial activity against Mycobacterium tuberculosis H37Rv ATCC 27294T assessed as ethidium bromide MIC at 0.12 ug/ml after 7 days by microdilution checkerboard assay; assay type: functional; details: 168 h; outline: as §1
[6] = system: Mycobacterium tuberculosis; assay: Antibacterial activity against Mycobacterium tuberculosis H37Rv ATCC 27294T assessed as ethidium bromide MIC at 0.25 ug/ml after 7 days by microdilution checkerboard assay; assay type: functional; details: 168 h; outline: as §1
[7] = system: Mycobacterium tuberculosis; assay: Antibacterial activity against Mycobacterium tuberculosis H37Rv ATCC 27294T assessed as ethidium bromide MIC at 0.5 ug/ml after 7 days by microdilution checkerboard assay; assay type: functional; details: 168 h; outline: as §1
[8] = system: Mycobacterium tuberculosis; assay: Antibacterial activity against Mycobacterium tuberculosis H37Rv ATCC 27294T assessed as ethidium bromide MIC at 1 ug/ml after 7 days by microdilution checkerboard assay; assay type: functional; details: 168 h; outline: as §1
[9] = system: Mycobacterium tuberculosis; assay: Antibacterial activity against Mycobacterium tuberculosis H37Rv ATCC 27294T assessed as ethidium bromide MIC at 2 ug/ml after 7 days by microdilution checkerboard assay; assay type: functional; details: 168 h; outline: as §1
[10] = system: Mycobacterium tuberculosis; assay: Antibacterial activity against Mycobacterium tuberculosis H37Rv ATCC 27294T assessed as ethidium bromide MIC at 4 ug/ml after 7 days by microdilution checkerboard assay; assay type: functional; details: 168 h; outline: as §1
[11] = system: Mycobacterium tuberculosis; assay: Antibacterial activity against Mycobacterium tuberculosis H37Rv ATCC 27294T assessed as ethidium bromide MIC at 8 ug/ml after 7 days by microdilution checkerboard assay; assay type: functional; details: 168 h; outline: as §1
[12] = system: Mycobacterium tuberculosis; assay: Antibacterial activity against Mycobacterium tuberculosis H37Rv ATCC 27294T assessed as ofloxacin MIC at 0.12 ug/ml after 7 days by microdilution checkerboard assay; assay type: functional; details: 168 h; outline: as §1
[13] = system: Mycobacterium tuberculosis; assay: Antibacterial activity against Mycobacterium tuberculosis H37Rv ATCC 27294T assessed as ofloxacin MIC at 0.25 ug/ml after 7 days by microdilution checkerboard assay; assay type: functional; details: 168 h; outline: as §1
[14] = system: Mycobacterium tuberculosis; assay: Antibacterial activity against Mycobacterium tuberculosis H37Rv ATCC 27294T assessed as ofloxacin MIC at 0.5 ug/ml after 7 days by microdilution checkerboard assay; assay type: functional; details: 168 h; outline: as §1
[15] = system: Mycobacterium tuberculosis; assay: Antibacterial activity against Mycobacterium tuberculosis H37Rv ATCC 27294T assessed as ofloxacin MIC at 1 ug/ml after 7 days by microdilution checkerboard assay; assay type: functional; details: 168 h; outline: as §1
[16] = system: Mycobacterium tuberculosis; assay: Antibacterial activity against Mycobacterium tuberculosis H37Rv ATCC 27294T assessed as ofloxacin MIC at 2 ug/ml after 7 days by microdilution checkerboard assay; assay type: functional; details: 168 h; outline: as §1
[17] = system: Mycobacterium tuberculosis; assay: Antibacterial activity against Mycobacterium tuberculosis H37Rv ATCC 27294T assessed as ofloxacin MIC at 4 ug/ml after 7 days by microdilution checkerboard assay; assay type: functional; details: 168 h; outline: as §1
[18] = system: Mycobacterium tuberculosis; assay: Antibacterial activity against Mycobacterium tuberculosis H37Rv ATCC 27294T assessed as ofloxacin MIC at 8 ug/ml after 7 days by microdilution checkerboard assay; assay type: functional; details: 168 h; outline: as §1
[19] = system: Mycobacterium tuberculosis; assay: Antibacterial activity against Mycobacterium tuberculosis H37Rv ATCC 27294T assessed as amikacin MIC at 0.12 ug/ml after 7 days by microdilution checkerboard assay; assay type: functional; details: 168 h; outline: as §1
[20] = system: Mycobacterium tuberculosis; assay: Antibacterial activity against Mycobacterium tuberculosis H37Rv ATCC 27294T assessed as amikacin MIC at 0.25 ug/ml after 7 days by microdilution checkerboard assay; assay type: functional; details: 168 h; outline: as §1
[21] = system: Mycobacterium tuberculosis; assay: Antibacterial activity against Mycobacterium tuberculosis H37Rv ATCC 27294T assessed as amikacin MIC at 0.5 ug/ml after 7 days by microdilution checkerboard assay; assay type: functional; details: 168 h; outline: as §1
[22] = system: Mycobacterium tuberculosis; assay: Antibacterial activity against Mycobacterium tuberculosis H37Rv ATCC 27294T assessed as amikacin MIC at 1 ug/ml after 7 days by microdilution checkerboard assay; assay type: functional; details: 168 h; outline: as §1
[23] = system: Mycobacterium tuberculosis; assay: Antibacterial activity against Mycobacterium tuberculosis H37Rv ATCC 27294T assessed as amikacin MIC at 2 ug/ml after 7 days by microdilution checkerboard assay; assay type: functional; details: 168 h; outline: as §1
[24] = system: Mycobacterium tuberculosis; assay: Antibacterial activity against Mycobacterium tuberculosis H37Rv ATCC 27294T assessed as amikacin MIC at 4 ug/ml after 7 days by microdilution checkerboard assay; assay type: functional; details: 168 h; outline: as §1
[25] = system: Mycobacterium tuberculosis; assay: Anti-tubercular activity against Mycobacterium tuberculosis H37Rv ATCC 27294T after 7 days by mircodilution method; assay type: functional; details: 168 h
Outline: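 H37Rv grown static in MB7H9 + 10% OADC at 37 °C to OD600 0.8, then diluted to about 10^5 cells/ml. Mixed 1:1 with two-fold serial dilutions in MB7H9/OADC and incubated 7 days at 37 °C. MTT added to final 2.5% and plates incubated overnight. MIC is the lowest concentration with no colour change. Run in triplicate.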

[26] = system: Mycobacterium tuberculosis; assay: Antibacterial activity against Mycobacterium tuberculosis H37Rv ATCC 27294T assessed as isoniazid MIC at 8 ug/ml after 7 days by microdilution checkerboard assay; assay type: functional; details: 168 h; outline: as §1
[27] = system: Mycobacterium tuberculosis; assay: Antibacterial activity against Mycobacterium tuberculosis H37Rv ATCC 27294T assessed as isoniazid MIC at 4 ug/ml after 7 days by microdilution checkerboard; assay type: functional; details: 168 h; outline: as §1
[28] = system: Mycobacterium tuberculosis; assay: Antibacterial activity against Mycobacterium tuberculosis H37Rv ATCC 27294T assessed as isoniazid MIC at 2 ug/ml after 7 days by microdilution checkerboard assay; assay type: functional; details: 168 h; outline: as §1
[29] = system: Mycobacterium tuberculosis; assay: Antibacterial activity against Mycobacterium tuberculosis H37Rv ATCC 27294T assessed as isoniazid MIC at 1 ug/ml after 7 days by microdilution checkerboard assay; assay type: functional; details: 168 h; outline: as §1
[30] = system: Mycobacterium tuberculosis; assay: Antibacterial activity against Mycobacterium tuberculosis H37Rv ATCC 27294T assessed as isoniazid MIC at 0.5 ug/ml after 7 days by microdilution checkerboard assay; assay type: functional; details: 168 h; outline: as §1
[31] = system: Mycobacterium tuberculosis; assay: Antibacterial activity against Mycobacterium tuberculosis H37Rv ATCC 27294T assessed as amikacin MIC at 8 ug/ml after 7 days by microdilution checkerboard assay; assay type: functional; details: 168 h; outline: as §1
[32] = system: Mycobacterium tuberculosis; assay: Antibacterial activity against Mycobacterium tuberculosis H37Rv ATCC 27294T assessed as rifampin MIC at 0.12 ug/ml after 7 days by microdilution checkerboard assay; assay type: functional; details: 168 h; outline: as §1
[33] = system: Mycobacterium tuberculosis; assay: Antibacterial activity against Mycobacterium tuberculosis H37Rv ATCC 27294T assessed as rifampin MIC at 0.25 ug/ml after 7 days by microdilution checkerboard assay; assay type: functional; details: 168 h; outline: as §1
[34] = system: Mycobacterium tuberculosis; assay: Antibacterial activity against Mycobacterium tuberculosis H37Rv ATCC 27294T assessed as rifampin MIC at 0.5 ug/ml after 7 days by microdilution checkerboard assay; assay type: functional; details: 168 h
Outline: (§2)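 M. tuberculosis H37Rv grown in MB7H9 + 10% OADC at 37 °C to OD600 0.8; plates inoculated at 10^5 CFU/ml. Rifampicin two-fold serially diluted across columns, test compound two-fold diluted down rows (two-dimensional checkerboard). Sealed, 37 °C for seven days, then MTT added and incubated overnight. MIC read as no colour change. Triplicate.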

[35] = system: Mycobacterium tuberculosis; assay: Antibacterial activity against Mycobacterium tuberculosis H37Rv ATCC 27294T assessed as rifampin MIC at 1 ug/ml after 7 days by microdilution checkerboard assay; assay type: functional; details: 168 h; outline: as §2
[36] = system: Mycobacterium tuberculosis; assay: Antibacterial activity against Mycobacterium tuberculosis H37Rv ATCC 27294T assessed as rifampin MIC at 2 ug/ml after 7 days by microdilution checkerboard assay; assay type: functional; details: 168 h; outline: as §2
[37] = system: Mycobacterium tuberculosis; assay: Antibacterial activity against Mycobacterium tuberculosis H37Rv ATCC 27294T assessed as rifampin MIC at 4 ug/ml after 7 days by microdilution checkerboard assay; assay type: functional; details: 168 h; outline: as §2
[38] = system: Mycobacterium tuberculosis; assay: Antibacterial activity against Mycobacterium tuberculosis H37Rv ATCC 27294T assessed as rifampin MIC at 8 ug/ml after 7 days by microdilution checkerboard assay; assay type: functional; details: 168 h; outline: as §2

Row | SMILES | MIC [1] | IC50 [2] | MIC [3] | MIC [4] | MIC [5] | MIC [6] | MIC [7] | MIC [8] | MIC [9] | MIC [10] | MIC [11] | MIC [12] | MIC [13] | MIC [14] | MIC [15] | MIC [16] | MIC [17] | MIC [18] | MIC [19] | MIC [20] | further results
1 | CCCSc1nnc(COc2ccccc2C2=NOC(c3ccc(Cl)cc3Cl)C2)n1NC(C)=O (stereo unspecified) | 1 µg/mL (≈ 1.92 µM) | 128 µg/mL (≈ 245 µM) | 0.1 µg/mL | 0.1 µg/mL | 12.5 µg/mL | 12.5 µg/mL | 12.5 µg/mL | 6.25 µg/mL | 0.781 µg/mL | 0.195 µg/mL | 0.195 µg/mL | 1 µg/mL | 1 µg/mL | 1 µg/mL | 0.25 µg/mL | 0.0312 µg/mL | 0.0156 µg/mL | 0.0156 µg/mL | 1 µg/mL | 1 µg/mL | MIC [21]: 1 µg/mL; MIC [22]: 1 µg/mL; MIC [23]: 0.25 µg/mL; MIC [24]: 0.25 µg/mL; MIC [25]: 4 µg/mL (≈ 7.69 µM); MIC [26]: 0.00078 µg/mL; MIC [27]: 0.00312 µg/mL; MIC [28]: 0.0125 µg/mL; MIC [29]: 0.05 µg/mL; MIC [30]: 0.1 µg/mL; MIC [31]: 0.0312 µg/mL; MIC [32]: 0.0625 µg/mL; MIC [33]: 0.0312 µg/mL; MIC [34]: 0.0312 µg/mL; MIC [35]: 0.0156 µg/mL; MIC [36]: 0.0156 µg/mL; MIC [37]: 0.0156 µg/mL; MIC [38]: 0.0156 µg/mL
2 | CSc1ccc2c(c1)N(CCC1CCCCN1C)c1ccccc1S2 (stereo unspecified) [THIORIDAZINE] | 31 µg/mL (≈ 83.7 µM) | 5.5 µg/mL (≈ 14.8 µM) | 0.1 µg/mL | 0.1 µg/mL | 12.5 µg/mL | 12.5 µg/mL | 6.25 µg/mL | 6.25 µg/mL | 3.12 µg/mL | 1.56 µg/mL | 0.195 µg/mL | 2 µg/mL | 2 µg/mL | 1 µg/mL | 1 µg/mL | 1 µg/mL | 1 µg/mL | 0.0312 µg/mL | 1 µg/mL | 1 µg/mL | MIC [21]: 1 µg/mL; MIC [22]: 1 µg/mL; MIC [23]: 1 µg/mL; MIC [24]: 0.25 µg/mL; MIC [25]: 16 µg/mL (≈ 43.2 µM); MIC [26]: 0.00156 µg/mL; MIC [27]: 0.0125 µg/mL; MIC [28]: 0.1 µg/mL; MIC [29]: 0.1 µg/mL; MIC [30]: 0.1 µg/mL; MIC [31]: 0.0312 µg/mL; MIC [32]: 1 µg/mL; MIC [33]: 0.5 µg/mL; MIC [34]: 0.5 µg/mL; MIC [35]: 0.5 µg/mL; MIC [36]: 0.5 µg/mL; MIC [37]: 0.5 µg/mL; MIC [38]: 0.0156 µg/mL
